{"source": "paper PMC6531306", "about": "(Theranostics, 2019)", "key": {"[1]": {"system": "isolated a and a'c domains of PDI", "assay": "PDI reductase assay with isolated domains", "format": "biochemical", "details": "domains 1.6 μM; PACMA31 100 μM, 35G8 1 μM", "how_it_was_run": "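Isolated His-tagged a and a'c domains were expressed in E. coli and Ni-NTA purified. Each domain was incubated with test compound for 45 min at room temperature in 100 mM sodium phosphate, 2 mM EDTA, 8 μM DTT, pH 7.0. DTT (100 μM) and insulin (130 μM) were then added, and aggregation of reduced insulin B chain was monitored at 650 nm.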"}, "U87MG xenografts": {"system": "U87MG xenografts", "assay": "Mouse flank xenograft model of GBM", "format": "in vivo, mice", "details": "TMZ 5 mg/kg oral gavage, five days/week, two weeks", "how_it_was_run": "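Athymic nude Foxn1nu mice (4–6 weeks) bore subcutaneous flank U87MG or D54 xenografts (250,000 cells in RPMI:Matrigel 1:1). From 100 mm3, they received test compound 20 mg/kg i.p. in 5 % DMSO/65 % 1,2-propanediol/30 % saline and/or TMZ 5 mg/kg in Ora-Plus by oral gavage, five days/week for two weeks. Body weight was recorded twice weekly.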"}, "a'c domain of PDI": {"molecular_target": "a'c domain of PDI (Homo sapiens, UniProt P07237)", "sequence (P07237 349-508 limits assumed)": "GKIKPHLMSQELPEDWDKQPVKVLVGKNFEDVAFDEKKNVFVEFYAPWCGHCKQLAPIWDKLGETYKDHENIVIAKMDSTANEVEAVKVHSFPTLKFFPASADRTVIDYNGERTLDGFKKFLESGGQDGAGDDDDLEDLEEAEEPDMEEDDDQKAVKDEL", "assay": "AMS assay", "format": "binding", "details": "20 μM domain, 40 μM compound, 1 h", "how_it_was_run": "(§1)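 Isolated a or a'c domain (20 μM) was incubated with or without 40 μM test compound for 1 h in PBS at 25 °C. Free thiols were then blocked with 2 mM AMS. Samples were resolved by SDS-PAGE and stained with Coomassie blue.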"}, "[2]": {"system": "PDI, PDIp, ERp57, ERp46, ERp72, P5, and ERp18", "assay": "PDI reductase assay, panel of PDI family members", "format": "biochemical", "details": "family members 1 μM, compound 40 μM"}, "[3]": {"system": "D54, U87MG and A172 cells", "assay": "Western blot of DNA repair and DDR proteins", "format": "cell-based, human", "details": "24 hours", "how_it_was_run": "(§2)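 Protein was measured by BCA. Lysates were resolved on 10 % or 4–12 % gels and transferred to PVDF. Membranes were blocked (StartingBlock or 5 % BSA) and probed with primary antibodies. Detection used DyLight 800 infrared imaging or HRP secondaries with ECL.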"}, "U87MG cells": {"system": "U87MG cells", "format": "cell-based, human", "details": "Hallmark E2F Targets"}, "a domain of PDI": {"molecular_target": "a domain of PDI (Homo sapiens, UniProt P07237)", "sequence (P07237 18-134 limits assumed)": "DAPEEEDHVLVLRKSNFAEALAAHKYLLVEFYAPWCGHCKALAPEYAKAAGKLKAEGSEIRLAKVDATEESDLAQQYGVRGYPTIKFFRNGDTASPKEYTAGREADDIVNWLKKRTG", "assay": "AMS assay", "format": "binding", "details": "20 μM domain, 40 μM compound, 1 h", "how_it_was_run": "as §1"}, "Sox2": {"system": "Sox2", "assay": "Western blot of stemness marker", "format": "cell-based", "details": "Figure 4H", "how_it_was_run": "as §2"}}, "data": [{"compound": "C[C@]12CC[C@@H]3c4ccc(O)cc4CC[C@H]3[C@@H]1CC[C@@H]2O", "note": "[Estradiol, estradiol]", "values": [{"measurement": "inhibition of reductase activity of isolated domains", "setting": "[1]", "result": "did not inhibit"}]}, {"compound": "Cn1nnc2c(C(N)=O)ncn2c1=O", "note": "[TMZ, temozolomide]", "values": [{"measurement": "decrease in body weight", "setting": "U87MG xenografts", "result": 15, "unit": "%"}]}, {"compound": "CCN(C)C(=O)C1(CCOc2ccccc2)CCN(Cc2ccc(O)c(Cl)c2)CC1", "note": "[bepristat 1a]", "values": [{"measurement": "inhibition of reductase activity of isolated domains", "setting": "[1]", "result": "did not inhibit"}]}, {"compound": "PACMA31", "values": [{"measurement": "AMS binding to a'c domain thiols", "setting": "a'c domain of PDI", "result": "blocked AMS binding"}, {"measurement": "inhibition of reductase activity of isolated domains", "setting": "[1]", "result": "inhibit reductase activity"}, {"measurement": "selectivity among PDI family members", "setting": "[2]", "result": "inhibits all tested PDI family enzymes"}, {"measurement": "E2F1 and RAD51 protein expression", "setting": "[3]", "result": "dose-dependently lower"}, {"measurement": "genes of the E2F targets gene set downregulated", "setting": "U87MG cells", "result": 72, "unit": "%"}, {"measurement": "AMS binding to a domain thiols", "setting": "a domain of PDI", "result": "blocked AMS binding"}, {"measurement": "Sox2 protein expression", "setting": "Sox2", "result": "dose-dependently abrogated"}]}]}
